We go through twelve compounds from ChEMBL document CHEMBL1147241, “Cytotoxic constituents of Isodon rubescens var. lushiensis” (J Nat Prod, 2003).

Values after ≈ are worked out from the molar mass of the structure shown.

Tested on in one assay: not listed separately
The experiment in a line: Cytotoxicity against human CA cells by SRB method. It is filed as functional, cell-based. The method, boiled down:
(§1)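 Sulforhodamine B (SRB) assay on CA liver cancer and HeLa cervical cancer cells; cis-platinum as positive control. Optical density recorded as mean ± S; IC50 calculated from OD data.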
(In general: Sulforhodamine B stains cellular protein and so reports cell mass.)
A word on the IC50: it is the concentration that gives 50% inhibition. For the compound `C=C1C(=O)[C@]23C[C@H]1CC[C@H]2[C@@]1(CCC[C@@]2(C)CO[C@@H](OC)[C@H]21)COC3=O` [LUDONGNIN J], the IC50 came to 0.09 µg/mL (≈ 0.25 µM).

Another assay relates to HeLa. In words: Cytotoxicity against human HeLa cells by SRB method. In kind it is functional, cell-based. An outline of the steps:
as §1
`C=C1C(=O)[C@]23C[C@H]1CC[C@H]2[C@@]1(CCC[C@@]2(C)CO[C@@H](OC)[C@H]21)COC3=O` [LUDONGNIN J] yielded an IC50 of 0.7 µg/mL (≈ 1.94 µM).

The subject of a further assay is K562. The experiment in a line: Cytotoxicity against human K562 cells by MTT method. It is filed as functional, cell-based. An outline of the steps: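 Improved MTT assay on K562 human leukemia cells; cis-platinum as positive control. Optical density recorded as mean ± S; IC50 calculated from OD data.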
Background: Tetrazolium assays rely on reduction of a dye to a coloured formazan, in cell work by metabolically active cells.
In turn, `C=C1C(=O)[C@]23C[C@H]1CC[C@H]2[C@@]1(CCC[C@@]2(C)CO[C@@H](OC)[C@H]21)COC3=O` [LUDONGNIN J] registered an IC50 of 0.18 µg/mL (≈ 0.499 µM).

Turning to `C[C@H]1C(=O)[C@]23C[C@H]1CC[C@H]2[C@@]1(CCC[C@@]2(C)COC(=O)[C@H]21)COC3=O` [GUIDONGNIN B], the IC50 was > 50 µg/mL.

In the case of `CO[C@@H]1OC[C@]2(C)CCC[C@]3(COC(=O)[C@@]45C[C@@H](CC[C@H]43)[C@H](C)C5=O)[C@H]12` [LUDONGNIN G], the IC50 was > 50 µg/mL.

`C=C1C(=O)[C@]23C[C@H]1C[C@@H](O)[C@H]2[C@@]1(CCC[C@@]2(C)CO[C@@H](OC)[C@H]21)COC3=O` returned an IC50 of 0.87 µg/mL (≈ 2.31 µM).

With `C[C@H]1C(=O)[C@]23C[C@H]1C[C@@H](O)[C@H]2[C@@]1(CCC[C@@]2(C)COC(=O)[C@H]21)COC3=O` [GUIDONGNIN C], the IC50 is > 50 µg/mL.

Take `C=C1[C@@H]2C[C@@H](O)[C@H]3[C@@]4(CCC[C@@]5(C)COC(=O)[C@H]54)COC(=O)[C@]3(C2)[C@@H]1O` [GUIDONGNIN A]: the IC50 came to 0.3 µg/mL (≈ 0.828 µM).

As to `CO[C@H]1OC[C@]2(C)CCC[C@]3(COC(=O)[C@@]45C[C@@H](CC[C@H]43)[C@@H](C)C5=O)[C@H]12` [LUDONGNIN I], the half-inhibitory concentration (IC50) is > 50 µg/mL.

As for `C=C1C(=O)[C@]23C[C@H]1C[C@@H](O)[C@H]2[C@@]1(CCC[C@@]2(C)CO[C@H](OC)[C@H]21)COC3=O` [ANGUSTIFOLIN], the IC50 amounted to 0.23 µg/mL (≈ 0.611 µM).

On to `CO[C@@H]1OC[C@]2(C)CCC[C@]3(COC(=O)[C@@]45C[C@@H](CC[C@H]43)[C@@H](C)C5=O)[C@H]12` [LUDONGNIN F], for which the IC50 is > 50 µg/mL.

In the case of `C=C1C(=O)[C@]23C[C@H]1CC[C@H]2[C@]1(COC3=O)C2CC[C@@]3(C)COC(O2)[C@H]31` (some centres undefined) [SCULPONEATIN J], half-maximal inhibition (IC50) was put at 0.83 µg/mL (≈ 2.41 µM).

As to `CO[C@H]1OC[C@]2(C)CCC[C@]3(COC(=O)[C@@]45C[C@@H](CC[C@H]43)[C@H](C)C5=O)[C@H]12` [LUDONGNIN H], the IC50 was > 50 µg/mL.

Consider `C=C1C(=O)[C@]23C[C@H]1C[C@@H](O)[C@H]2[C@@]1(CCC[C@@]2(C)COC(=O)[C@H]21)COC3=O` [LUDONGNIN A], for which it took 0.25 µg/mL (≈ 0.694 µM) to reach half-maximal inhibition (IC50).
